Data reported in ChEMBL document CHEMBL2021876, “New pyridobenzoxazepine derivatives derived from 5-(4-methylpiperazin-1-yl)-8-chloro-pyrido[2,3-b][1,5]benzoxazepine (JL13): chemical synthesis and pharmacological evaluation” (J Med Chem, 2012).

Tests used:
Hippocampus [1] = assay: In vivo displacement of [3H]Ketanserin from 5HT2A receptor in Sprague-Dawley rat hippocampus CA3 region at 13.75 mg/kg, ip qd for 28 days by autoradiography relative to control; assay type: functional; details: route intraperitoneal
In short: (§1)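 Rats (male Sprague-Dawley, N = 8/group) given daily ip injections for 28 days versus vehicle. Brain sections preincubated 1 h RT in 50 mM Tris-HCl pH 7.7, then 1 h RT with 3.0 nM [3H]ketanserin plus 1 μM prazosin and 100 nM tetrabenazine. Nonspecific: 1 μM methysergide. Washes 2 × 30 min ice-cold. Readout fmol/mg tissue as % of control, mean ± SEM.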

[2] = In vivo displacement of [3H]Ketanserin from 5HT2A receptor in Sprague-Dawley rat entorhinal cortex at 13.75 mg/kg, ip qd for 28 days by autoradiography relative to control; assay type: functional; details: route intraperitoneal; in short: as §1
[3] = biological target: D(2) dopamine receptor (Rattus norvegicus) (UniProt P61169); assay: In vivo displacement of [3H]Nemonapride from dopamine D2 receptor in Sprague-Dawley rat entorhinal cortex at 13.75 mg/kg, ip qd for 28 days by autoradiography relative to control; assay type: functional, organism-based; set-up: dose 13.75 mg/kg
Sequence of D(2) dopamine receptor (Rattus norvegicus) (P61169 whole entry): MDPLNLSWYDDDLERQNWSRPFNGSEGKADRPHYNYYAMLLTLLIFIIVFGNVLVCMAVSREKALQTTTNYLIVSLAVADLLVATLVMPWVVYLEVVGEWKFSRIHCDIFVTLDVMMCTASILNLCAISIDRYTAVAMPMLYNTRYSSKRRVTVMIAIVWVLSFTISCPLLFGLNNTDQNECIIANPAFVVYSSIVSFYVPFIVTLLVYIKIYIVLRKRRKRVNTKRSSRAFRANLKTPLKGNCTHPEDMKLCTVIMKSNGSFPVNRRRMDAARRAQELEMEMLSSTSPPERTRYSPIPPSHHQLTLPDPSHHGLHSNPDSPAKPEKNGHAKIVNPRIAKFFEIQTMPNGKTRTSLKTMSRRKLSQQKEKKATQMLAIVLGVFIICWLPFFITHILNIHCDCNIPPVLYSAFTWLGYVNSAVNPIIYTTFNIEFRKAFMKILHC
In short: (§2)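 Male Sprague-Dawley rats, N = 8/group, daily ip dosing for 28 days with vehicle controls; cryostat sections (10 μm) preincubated 1 h RT. Incubation 1 h RT in 50 mM Tris-HCl pH 7.4, 120 mM NaCl, 5 mM KCl, 2 mM CaCl2, 1 mM MgCl2 with 1 nM [3H]nemonapride, 0.5 μM DTG, 0.1 μM pindolol. Nonspecific: 10 μM S(−)-sulpiride. Values fmol/mg tissue, % of control.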

[4] = biological target: T1, Serotonin 1a (5-HT1a) receptor/Adrenergic receptor alpha-1 (Rattus norvegicus) (UniProt P15823+P23944+P43140+P19327); assay: In vivo displacement of [3H]8-OH-DPAT from 5HT1A receptor in Sprague-Dawley rat medial-prefrontal cortex at 13.75 mg/kg, ip qd for 28 days by autoradiography relative to control; assay type: functional, organism-based; set-up: dose 13.75 mg/kg
In short: (§3)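 Male Sprague-Dawley rats (200−225 g, N = 8/group) dosed ip once daily for 28 days, vehicle controls, decapitated; 10 μm frozen coronal sections. Preincubation 1 h RT in 50 mM Tris-HCl pH 7.6, 0.1% ascorbic acid, 4 mM CaCl2, 10 μM pargyline; then 1 h RT with 2.0 nM [3H]8-OH-DPAT. Nonspecific: 1 μM 5-HT. Saturating conditions; binding in fmol/mg tissue, % of control, mean ± SEM.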

[5] = biological target: T1, Serotonin 1a (5-HT1a) receptor/Adrenergic receptor alpha-1 (Rattus norvegicus); assay: In vivo displacement of [3H]8-OH-DPAT from 5HT1A receptor in Sprague-Dawley rat dorsolateral frontal cortex at 13.75 mg/kg, ip qd for 28 days by autoradiography relative to control; assay type: functional, organism-based; set-up: dose 13.75 mg/kg; in short: as §3
Hippocampus [6] = assay: In vivo displacement of [3H]8-OH-DPAT from 5HT1A receptor in Sprague-Dawley rat hippocampus CA1 region at 13.75 mg/kg, ip qd for 28 days by autoradiography relative to control; assay type: functional; details: route intraperitoneal; in short: as §3
[7] = In vivo displacement of [3H]Ketanserin from 5HT2A receptor in Sprague-Dawley rat dorsolateral frontal cortex at 13.75 mg/kg, ip qd for 28 days by autoradiography relative to control; assay type: functional; details: route intraperitoneal; in short: as §1
Caudate-putamen [8] = assay: In vivo displacement of [3H]Ketanserin from 5HT2A receptor in Sprague-Dawley rat medial part of caudate putamen at 13.75 mg/kg, ip qd for 28 days by autoradiography relative to control; assay type: functional; details: route intraperitoneal; in short: as §1
Caudate-putamen [9] = assay: In vivo displacement of [3H]Ketanserin from 5HT2A receptor in Sprague-Dawley rat lateral part of caudate putamen at 13.75 mg/kg, ip qd for 28 days by autoradiography relative to control; assay type: functional; details: route intraperitoneal; in short: as §1
Hippocampus [10] = assay: In vivo displacement of [3H]Ketanserin from 5HT2A receptor in Sprague-Dawley rat hippocampus CA1 region at 13.75 mg/kg, ip qd for 28 days by autoradiography relative to control; assay type: functional; details: route intraperitoneal; in short: as §1
[11] = biological target: T2, Alpha-2A adrenergic receptor (Homo sapiens, UniProt P08913); assay: Displacement of [3H]-MK-912 from human cloned adrenergic alpha2A receptor expressed in insect Sf9 membranes after 60 mins by liquid scintillation counting; assay type: cell membranes
T2 sequence (P08913 whole entry): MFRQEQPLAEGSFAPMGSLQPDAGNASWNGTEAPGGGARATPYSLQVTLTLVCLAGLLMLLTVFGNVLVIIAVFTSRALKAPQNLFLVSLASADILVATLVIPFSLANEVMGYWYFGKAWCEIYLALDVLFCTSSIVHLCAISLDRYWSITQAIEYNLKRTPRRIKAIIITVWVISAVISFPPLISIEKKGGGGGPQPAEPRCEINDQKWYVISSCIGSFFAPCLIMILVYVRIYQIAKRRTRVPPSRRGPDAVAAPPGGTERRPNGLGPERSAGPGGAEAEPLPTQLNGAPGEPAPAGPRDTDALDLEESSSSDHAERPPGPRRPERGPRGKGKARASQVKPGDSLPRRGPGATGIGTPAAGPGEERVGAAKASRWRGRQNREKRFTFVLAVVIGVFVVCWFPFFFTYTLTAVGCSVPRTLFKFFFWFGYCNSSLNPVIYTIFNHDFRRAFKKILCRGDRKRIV
In short: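 Membranes from Sf9 cells expressing cloned human α2A-adrenoceptor. Nonspecific binding defined with 10 μM WB4101. Filtered on GF/C and counted by scintillation.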

[12] = In vivo displacement of [3H]SCH-23390 from dopamine D1 receptor in Sprague-Dawley rat dorsolateral frontal cortex at 13.75 mg/kg, ip qd for 28 days by autoradiography relative to control; assay type: functional; details: route intraperitoneal
In short: (§4)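 Forebrain sections from male Sprague-Dawley rats (N = 8/group) after 28 days of daily ip injections versus vehicle. Incubation 1 h RT in 50 mM Tris-HCl pH 7.4, 120 mM NaCl, 5 mM KCl, 2 mM CaCl2, 1 mM MgCl2 with 1 nM [3H]SCH-23390 and 100 nM ketanserin. Nonspecific: 1 μM cis-flupenthixol. Saturating conditions; fmol/mg tissue, % of control.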

Caudate-putamen [13] = assay: In vivo displacement of [3H]SCH-23390 from dopamine D1 receptor in Sprague-Dawley rat medial part of caudate putamen at 13.75 mg/kg, ip qd for 28 days by autoradiography relative to control; assay type: functional; details: route intraperitoneal; in short: as §4
Hippocampus [14] = assay: In vivo displacement of [3H]SCH-23390 from dopamine D1 receptor in Sprague-Dawley rat hippocampus at 13.75 mg/kg, ip qd for 28 days by autoradiography relative to control; assay type: functional; details: route intraperitoneal; in short: as §4
[15] = biological target: D(2) dopamine receptor (Rattus norvegicus) (UniProt P61169); assay: In vivo displacement of [3H]Nemonapride from dopamine D2 receptor in Sprague-Dawley rat medial-prefrontal cortex at 13.75 mg/kg, ip qd for 28 days by autoradiography relative to control; assay type: functional, organism-based; set-up: dose 13.75 mg/kg; in short: as §2
[16] = biological target: D(2) dopamine receptor (Rattus norvegicus) (UniProt P61169); assay: In vivo displacement of [3H]Nemonapride from dopamine D2 receptor in Sprague-Dawley rat nucleus accumbens at 13.75 mg/kg, ip qd for 28 days by autoradiography relative to control; assay type: functional, organism-based; set-up: dose 13.75 mg/kg; in short: as §2
Caudate-putamen [17] = assay: In vivo displacement of [3H]Nemonapride from dopamine D2 receptor in Sprague-Dawley rat medial of caudate putamen at 13.75 mg/kg, ip qd for 28 days by autoradiography relative to control; assay type: functional; details: route intraperitoneal; in short: as §2
Hippocampus [18] = assay: In vivo displacement of [3H]Nemonapride from dopamine D2 receptor in Sprague-Dawley rat hippocampus at 13.75 mg/kg, ip qd for 28 days by autoradiography relative to control; assay type: functional; details: route intraperitoneal; in short: as §2

## Clc1ccc2c(c1)N=C(N1CCNCC1)c1cccnc1O2
Hippocampus [1]
  inhibition in vivo at 13.75 mg/kg: 92%
[2]
  inhibition in vivo at 13.75 mg/kg: 90%
[3]
  inhibition: 96%
[4]
  inhibition: 137%
[5]
  inhibition: 141%
Hippocampus [6]
  inhibition in vivo at 13.75 mg/kg: 95%
[7]
  inhibition in vivo at 13.75 mg/kg: 53%
Caudate-putamen [8]
  inhibition in vivo at 13.75 mg/kg: 87%
Caudate-putamen [9]
  inhibition in vivo at 13.75 mg/kg: 107%
Hippocampus [10]
  inhibition in vivo at 13.75 mg/kg: 96%
[11]
  Ki: 729 nM
[12]
  inhibition in vivo at 13.75 mg/kg: 95%
Caudate-putamen [13]
  inhibition in vivo at 13.75 mg/kg: 131%
Hippocampus [14]
  inhibition in vivo at 13.75 mg/kg: 105%
[15]
  inhibition: 141%
[16]
  inhibition: 140%
Caudate-putamen [17]
  inhibition in vivo at 13.75 mg/kg: 110%
Hippocampus [18]
  inhibition in vivo at 13.75 mg/kg: 134%
